Source: PubChem
STEP block: STEP phosphatase inhibitors, primary screen, biochemical, fluorescence intensity, uHTS | Tyrosine-protein phosphatase non-receptor type 5 (Homo sapiens), P54829 | recombinant STEP, OMFP fluorogenic substrate | inhibition, % at 20 µM | 360,000 compounds, 0.25% hits | AID 588621, 2011;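 active = inhibition at 20 µM, scaled per plate between control wells, above about 37%, limit read from the data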;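 note: 0% = DMSO with enzyme and substrate and 100% = substrate only without enzyme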
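System: STEP (striatal-enriched tyrosine phosphatase) enzyme, cell-free; medium: Bis-Tris pH 6.0 buffer with DTT, detergent; dosing: 20 µM, 1% DMSO; times: reaction 20 min, ambient temperature; detection: fluorescence, 480/540 nm; read-out basis: normalized % inhibition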
DNMT1 inh: human DNMT1 methyltransferase inhibitors, primary screen, biochemical, molecular beacon, fluorescence, HinP1I cleavage, uHTS; DNA (cytosine-5)-methyltransferase 1 (Homo sapiens), P26358; inhibition (reported as % activation of signal), % at 10 µM; 360,000 compounds, 0.83% hits; in the data active = inhibition above about 50%
Target sequence (P26358 504-1616 limits assumed): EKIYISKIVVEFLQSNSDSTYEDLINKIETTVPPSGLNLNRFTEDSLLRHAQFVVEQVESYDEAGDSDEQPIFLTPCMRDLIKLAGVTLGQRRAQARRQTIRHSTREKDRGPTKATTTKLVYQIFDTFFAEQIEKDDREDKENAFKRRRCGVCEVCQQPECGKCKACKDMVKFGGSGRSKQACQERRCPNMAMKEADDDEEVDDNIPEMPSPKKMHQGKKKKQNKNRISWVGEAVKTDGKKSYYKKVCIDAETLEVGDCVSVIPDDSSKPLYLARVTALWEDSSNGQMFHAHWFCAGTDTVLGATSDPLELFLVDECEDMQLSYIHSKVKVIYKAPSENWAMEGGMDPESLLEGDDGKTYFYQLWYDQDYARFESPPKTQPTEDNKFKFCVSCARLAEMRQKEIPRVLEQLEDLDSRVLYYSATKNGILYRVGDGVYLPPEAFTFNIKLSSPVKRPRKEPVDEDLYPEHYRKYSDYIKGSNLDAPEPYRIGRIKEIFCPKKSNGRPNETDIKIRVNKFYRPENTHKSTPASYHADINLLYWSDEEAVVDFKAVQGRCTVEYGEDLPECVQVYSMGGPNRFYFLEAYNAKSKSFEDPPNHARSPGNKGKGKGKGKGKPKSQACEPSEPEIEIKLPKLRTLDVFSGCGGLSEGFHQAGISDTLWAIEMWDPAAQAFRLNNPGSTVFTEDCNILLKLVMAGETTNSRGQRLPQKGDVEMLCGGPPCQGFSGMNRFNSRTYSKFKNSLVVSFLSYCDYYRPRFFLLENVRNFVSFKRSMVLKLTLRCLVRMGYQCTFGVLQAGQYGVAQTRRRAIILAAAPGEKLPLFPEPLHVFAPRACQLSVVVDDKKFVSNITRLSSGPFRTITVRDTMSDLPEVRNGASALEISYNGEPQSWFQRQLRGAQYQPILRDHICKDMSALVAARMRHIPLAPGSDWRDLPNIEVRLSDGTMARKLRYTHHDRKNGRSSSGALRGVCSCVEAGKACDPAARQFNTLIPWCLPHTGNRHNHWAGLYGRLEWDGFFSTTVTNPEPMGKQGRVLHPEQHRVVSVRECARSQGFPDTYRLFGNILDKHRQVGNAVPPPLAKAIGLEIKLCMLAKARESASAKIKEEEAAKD
LMPTP block: LMPTP phosphatase inhibitors, primary screen, biochemical, fluorescence intensity, uHTS. inhibition, % at 20 µM. AID 651560, 2012. Low molecular weight phosphotyrosine protein phosphatase (Homo sapiens), P24666. recombinant LMPTP-A, OMFP fluorogenic substrate. 360,000 compounds, 0.22% hits;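 active = compounds that cut the enzyme signal by at least half of the control window in the single-dose screen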;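 note: plate controls were DMSO wells with enzyme plus substrate for no effect and substrate without enzyme for full effect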
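test system = LMPTP-A | amount = 0.625 nM LMPTP-A final | reagent = fluorogenic phosphatase substrate OMFP at 400 µM final | incubation = 50 min at room temperature | benchmarks = no-enzyme low control, uninhibited high control | medium = Bis-Tris pH 6.0, DTT, detergent | signal = fluorescence intensity of OMFP turnover product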
SUMO1 PPI mod: modulators of SUMO1 protein-protein interactions, primary screen, biochemical, uHTS; SUMO1 binding to a labelled peptide, TR-FRET, 1 h; inhibition, % at 20 µM; 360,000 compounds, 0.33% hits; AID 602429, 2012; in the data active = inhibition above about 37%
Scp-1 inhibitor: Scp-1 phosphatase inhibitors, primary screen, biochemical, colorimetric, uHTS | Recombinant Scp1, phosphopeptide, malachite green phosphate absorbance | inhibition, % at 20 µM | AID 493091, 2011 | 340,000 compounds, 0.88% hits;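 active = inhibition above about 50% at 20 µM, limit read from the data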;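 note: plate controls were DMSO wells with enzyme for no effect and wells lacking enzyme for full effect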
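Test system – truncated SCP-1 phosphatase (76-261aa) · Reagent – Phosphorylated 17-residue peptide substrate · Incubation – 45 min room-temperature reaction, 5 min colour, 30 min stabiliser · Detection – colorimetric phosphate reagent with accelerator and stabiliser, absorbance at 630 nm · Measure – % inhibition at 20 µM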
Beacon interf DR: spectral interference with molecular beacon fluorescence, dose response, artefact control for DNMT1 inhibitor project, biochemical, fluorescent molecular beacon | shares compounds with DNMT1 inh | spectral interference counter-screen | IC50, µM | 200 tested, under 10 active | AID 602382, 2012; call rule not given here
DNMT1 confirm: DNMT1 methyltransferase inhibitor retest, confirmation, biochemical, molecular beacon, fluorescence, single concentration; shares compounds with DNMT1 inh; DNMT1 molecular beacon HinP1I cleavage; inhibition, % at 10 µM; 2,300 compounds, 8% hits; AID 602385, 2012;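 active = average inhibition of at least 30% in the single-concentration confirmation test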
DNMT1 interf: counter-screen for DNMT1 inhibitors: spectral interference. AID 602387. shares compounds with DNMT1 inh. 2,300 compounds, 1% hits. DNMT1 molecular beacon spectral interference counterscreen, fluorescence 485/520. activation (fluorescence interference), % at 10 µM;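 active = activation of at least 30% at 10 µM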;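 note: DNMT1 catalytic domain with a HinP1I cleavage step and a FAM/dabcyl DNA beacon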
* hit, by the source's call; · = no result shown; ! = not confirmed by another sample. Sampled rows, rich in hits. Any-hit rate of the full collection: about 1.7%.

SMILES | STEP block | DNMT1 inh | LMPTP block | SUMO1 PPI mod | Scp-1 inhibitor | DNMT1 confirm | DNMT1 interf | others
COc1ccc(/C=C(\C#N)C(=O)Nc2cc(C)c(Cl)cc2OC)cc1O | 6 | 70* | 8 | 5 | -7 | 5 | -2
CC(C)n1c(=O)c2ccccc2n1Cc1cn(C2CCCC2)nn1 | 0 | -5 | 0 | -3 | · | · | ·
C[C@H](CO)N1C[C@H](C)[C@@H](CN(C)C(=O)NC2CCCCC2)Oc2ccc(NS(=O)(=O)c3ccccc3)cc2C1=O | 0 | -3 | -2 | 1 | -3 | · | ·
Cc1cc([N+](=O)[O-])cc2c1NC(c1ccccn1)C1CC=CC21 (centres undefined) | 2 | -2 | 4 | -6 | -10 | · | ·
COc1cccc2cc(-c3nc(-c4cccs4)cs3)c(=O)oc12 | 1 | 3 | 2 | 0 | -8 | · | ·
NCCCC[C@@H]1NC(=O)c2cc([N+](=O)[O-])cc(F)c2NCCCC[C@@H](C(N)=O)NC(=O)CNC1=O | -1 | 104* | -9 | -99 | -6 | 8 | 8
COc1ccc(NC(=O)CSc2nc3c(cc2C#N)CN(C)CC3)cc1 | 3 | 71* | 21 | -8 | 6 | 3 | 5
COc1ccc(-c2ccc3c(=O)cc(-c4ccsc4)oc3c2)cn1 | -2 | 53* | 33 | 19 | 1 | 1 | 2
COc1ccc(CCNC(=O)CSCC(=O)Nc2cc(S(C)(=O)=O)ccc2Cl)cc1 | 1 | 7 | 0 | 4 | -5 | · | ·
Cc1c(Cc2ccccc2)c(=O)oc2cc(OCC(=O)N3CCC(C(=O)O)CC3)ccc12 | -2 | 4 | -2 | 7 | 10 | · | ·
COc1ccc(NC(=O)CCn2c(=S)[nH]c3ccccc3c2=O)cc1Cl | 23 | 54* | 49* | 13 | · | 3 | 6
Cc1cccc(CC(=O)NCCN2CCCCC2)c1 | 1 | 57* | 1 | 1 | 33 | -1 | 2
Cc1ccc(N=Nc2c(N)nn3c(N)c(C#N)c(C)nc23)cc1 | 12 | 79* | 9 | -24 | 3 | 13 | 5
COc1ccc(S(=O)(=O)N2CCC(NC(=O)c3ccccc3)CC2)cc1 | -2 | 0 | 1 | 1 | 8 | · | ·
COC(=O)N/N=C/c1cc(N=Nc2ccccc2Cl)ccc1O | 9 | 30 | 6 | 11 | 35 | · | ·
O=C(Nc1nc(-c2ccco2)c(-c2ccco2)s1)c1ccc(F)cc1F | 2 | 43 | 9 | 26 | 9 | · | ·
CN(c1ccccc1)c1ccc(/C=C(\CCC(=O)O)c2nc3ccccc3s2)cc1[N+](=O)[O-] | 1 | 74* | 3 | 10 | 8 | 27 | -4 | Beacon interf DR=>99
Cc1cc(C)nc(Nc2ccc(Br)cc2C(=O)O)n1 | 1 | 55* | 0 | 5 | -9 | 3 | 6
O=C(O)c1ccc(-n2cccc2/C=N\NC(=O)c2cc3cc(Br)ccc3o2)cc1 | 14 | 102* | 23 | 84* | 80* | 75* | -3 | Beacon interf DR=>99
COc1ccc(CCNC(=O)Cn2c(=O)n(-c3ccc(F)cc3)c(=O)c3sccc32)cc1OC | -1 | 1 | -1 | -3 | -11 | · | ·
CCOC(=O)c1sc2nc(CSc3ccccc3Cl)[nH]c(=O)c2c1C | 0 | 4 | -2 | -1 | -5 | · | ·
CCOC(=O)C(=O)N(C)c1c(CC)nc2c(OCc3cc(Cl)cc(Cl)c3)cccn12 | 2 | 2 | 2 | 4 | · | · | ·
